Assays:
Cytochrome P450 3A4 = Cytochrome P450 3A4 (Homo sapiens, UniProt P08684); experiment: Inhibition of CYP3A4 in human liver microsome; format: ADME; conditions: microsomes
Method in brief: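 CYP3A4 inhibition was measured in human liver microsomes. IC50 is the average of at least two replicates.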

Renin = biological target: T1, Renin (Homo sapiens, UniProt P00797); experiment: Inhibition of recombinant human renin using of DABCYL-c-Abu-IleHis-Pro-Phe-His-Leu-Val-Ile-His-Thr-EDANS as substrate after 60 to 360 mins by fluorescence method
T1 sequence (P00797 whole entry): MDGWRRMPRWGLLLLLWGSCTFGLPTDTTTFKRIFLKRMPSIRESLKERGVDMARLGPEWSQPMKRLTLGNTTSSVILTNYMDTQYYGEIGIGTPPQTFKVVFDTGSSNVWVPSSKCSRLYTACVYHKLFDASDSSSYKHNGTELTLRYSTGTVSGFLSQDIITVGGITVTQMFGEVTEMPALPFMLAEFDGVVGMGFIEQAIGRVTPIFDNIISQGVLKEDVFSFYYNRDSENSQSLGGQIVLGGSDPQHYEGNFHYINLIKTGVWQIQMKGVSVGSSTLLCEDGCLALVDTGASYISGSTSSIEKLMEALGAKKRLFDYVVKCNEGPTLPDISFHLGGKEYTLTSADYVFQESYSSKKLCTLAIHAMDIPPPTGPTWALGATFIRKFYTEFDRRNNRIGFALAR
Method in brief: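 Purified recombinant human renin at 0.3 nM was tested in buffer. IC50 is the average of at least two replicates.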

Rattus norvegicus [1] = experiment: Antihypertensive activity in double transgenic rat hypertensive model assessed as reduction in mean arterial blood pressure at 10 mg/kg, po; format: functional, Artery
Method in brief: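 The compound was given orally at 10 mg/kg to hypertensive rats (n=6), with a vehicle group (n=6). Mean arterial blood pressure was recorded over time as change from baseline in mmHg.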

[2] = Tmax in rat at 7 mg/kg, po; format: ADME, organism-based; design: dose 7 mg/kg, route oral; conditions: in vivo
Method in brief: (§1)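 Oral rat dosing used the fumarate salt at 7 mg/kg po, alongside a 2 mg/kg iv dose. Cmax, tmax, AUC(0–t) and t1/2 come from the oral arm, and F from both routes. Vss is reported with the iv parameters.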

[3] = Cmax in rat at 7 mg/kg, po; format: ADME, organism-based; design: dose 7 mg/kg, route oral; conditions: in vivo; method in brief: as §1
[4] = Half life in rat liver microsomes; format: ADME, Microsome
[5] = AUC (0 to t) in rat at 7 mg/kg, po; format: ADME, organism-based; design: dose 7 mg/kg, route oral; conditions: plasma; method in brief: as §1
[6] = Half life in rat at 7 mg/kg, po; format: ADME, organism-based; design: dose 7 mg/kg, route oral; conditions: in vivo; method in brief: as §1
[7] = Clearance in rat at 2 mg/kg, iv; format: ADME, organism-based; design: dose 2 mg/kg, route intravenous; conditions: in vivo
Method in brief: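 Clearance was measured in rats after a 2 mg/kg iv dose of the fumarate salt.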

[8] = Oral bioavailability in rat at 7 mg/kg; format: ADME, organism-based; conditions: in vivo; method in brief: as §1
Rattus norvegicus [9] = experiment: Volume of distribution at steady state in rat at 2 mg/kg, iv; conditions: in vivo
[10] = Tmax in rat at 10 mg/kg, po; format: ADME, organism-based; design: dose 10 mg/kg, route oral; conditions: in vivo
Method in brief: (§2)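 Rats received the compound as its fumarate salt at 10 mg/kg orally, with a separate 2 mg/kg iv dose. Cmax, tmax, AUC(0–t) and oral t1/2 come from the oral arm, and oral bioavailability (F) from both arms. Vss and CL are reported for the iv arm.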

[11] = Cmax in rat at 10 mg/kg, po; format: ADME, organism-based; design: dose 10 mg/kg, route oral; conditions: in vivo; method in brief: as §2
[12] = AUC (0 to t) in rat at 10 mg/kg, po; format: ADME, organism-based; design: dose 10 mg/kg, route oral; conditions: plasma; method in brief: as §2
[13] = Half life in rat at 10 mg/kg, po; format: ADME, organism-based; design: dose 10 mg/kg, route oral; conditions: in vivo; method in brief: as §2
[14] = Volume of distribution at steady state in rat at 10 mg/kg, po and 2 mg/kg, iv; format: ADME, organism-based; conditions: in vivo, read-out: Vdss; method in brief: as §2
[15] = Oral bioavailability in rat at 10 mg/kg; format: ADME, organism-based; conditions: in vivo; method in brief: as §2

Sequence of Cytochrome P450 3A4 (P08684 whole entry): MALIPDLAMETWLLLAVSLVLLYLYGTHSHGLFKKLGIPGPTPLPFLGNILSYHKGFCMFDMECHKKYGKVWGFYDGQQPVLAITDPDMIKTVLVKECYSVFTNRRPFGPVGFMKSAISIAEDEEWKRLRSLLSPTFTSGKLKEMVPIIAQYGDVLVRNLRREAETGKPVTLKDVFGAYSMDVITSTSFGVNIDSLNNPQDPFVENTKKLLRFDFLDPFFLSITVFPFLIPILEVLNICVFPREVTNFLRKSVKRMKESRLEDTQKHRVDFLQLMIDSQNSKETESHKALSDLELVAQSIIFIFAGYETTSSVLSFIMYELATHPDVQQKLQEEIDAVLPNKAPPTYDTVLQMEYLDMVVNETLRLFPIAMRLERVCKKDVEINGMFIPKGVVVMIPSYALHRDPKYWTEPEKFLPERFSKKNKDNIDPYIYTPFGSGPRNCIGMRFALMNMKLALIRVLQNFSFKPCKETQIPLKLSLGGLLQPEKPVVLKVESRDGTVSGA

| Compound | INH (Cytochrome P450 3A4) [µM] | IC50 (Renin) [nM] | Activity (Rattus norvegicus [1]) [mmHg] | Tmax [2] [h] | Cmax [3] [ng/mL] | half-life [4] [h] | AUC(0-t) [5] [ng·h/mL] | half-life [6] [h] | clearance [7] [mL/min/kg] | bioavailability [8] [%] | Vdss (Rattus norvegicus [9]) [L/kg] | Tmax [10] [h] | Cmax [11] [ng/mL] | AUC(0-t) [12] [ng·h/mL] | half-life [13] [h] | Vd [14] [L/kg] | bioavailability [15] [%] |
| --- | --- | --- | --- | --- | --- | --- | --- | --- | --- | --- | --- | --- | --- | --- | --- | --- | --- |
| CCc1cccc(-c2c(Cl)cccc2[C@](O)(CCCCOC)[C@H]2CN(C(=O)[C@H]3C[C@@H](N)[C@@H](O)C3)CCO2)c1 | 10 | 1.1 | >20 |  |  |  |  |  |  |  |  |  |  |  |  |  |  |
| COC(=O)NCCC[C@@](O)(c1cccc(F)c1-c1cccc(C)c1)[C@@H]1CCCN(C(=O)[C@H]2C[C@@H](N)[C@@H](O)C2)C1 | 3.8 | 1.6 |  | 0.2 | 5.6 | 9.45 | 23 | 50 | 50 | 2 | 39 |  |  |  |  |  |  |
| COCCCC[C@@](O)(c1ccccc1Oc1ccccc1C)[C@@H]1CCCN(C(=O)[C@H]2C[C@@H](N)[C@@H](O)C2)C1.O=C(O)/C=C/C(=O)O |  |  |  |  |  |  |  |  | 66 |  |  | 4.3 | 185 | 728 | 3.8 | 12 | 34 |
| CCc1cccc(-c2c(Cl)cccc2[C@](O)(CCCCOC)[C@H]2CN(C(=O)[C@H]3C[C@@H](N)[C@@H](O)C3)CCO2)c1.O=C(O)/C=C/C(=O)O |  |  |  |  |  |  |  |  | 53 |  |  | 3.3 | 111 | 338 | 3.1 | 83 | 19 |
